Measured values reported in publication PMC3090455 (Analytical biochemistry, 2011).
Converted amounts (≈) assume the structure as drawn. Blank lines part the entries; values can stand above or below the molecule they belong to.

Key:
rat mEH [1] = target: T1, rat mEH (Rattus norvegicus, UniProt P07687); experiment: Inhibition potency assay with fluorescent substrate 11, rat mEH; type: biochemical
T1 sequence (P07687 1-455): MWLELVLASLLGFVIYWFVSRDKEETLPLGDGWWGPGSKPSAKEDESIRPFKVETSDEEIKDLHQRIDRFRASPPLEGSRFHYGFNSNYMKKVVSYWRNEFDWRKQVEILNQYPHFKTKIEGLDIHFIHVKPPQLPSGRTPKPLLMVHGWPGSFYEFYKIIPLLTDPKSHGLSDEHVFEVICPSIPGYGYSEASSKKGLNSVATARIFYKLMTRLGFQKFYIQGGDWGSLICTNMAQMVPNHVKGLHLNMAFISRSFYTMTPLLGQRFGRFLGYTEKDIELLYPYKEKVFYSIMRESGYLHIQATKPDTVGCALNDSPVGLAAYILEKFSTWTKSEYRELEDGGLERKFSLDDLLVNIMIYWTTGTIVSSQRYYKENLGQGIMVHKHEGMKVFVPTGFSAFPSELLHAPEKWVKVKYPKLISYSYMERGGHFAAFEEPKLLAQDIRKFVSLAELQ
Procedure, shortened: (§1)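 Kinetic fluorescent format: baculovirus-expressed, partially purified enzyme in 100 mM Tris/HCl pH 8.5 with 0.1 mg/mL BSA (final human 1.6, rat 0.5 μg/mL), preincubated 5 min at 30°C with inhibitor (0–200 μM final, from DMSO). Substrate at 25 μM final (rat also tested at 2.5 μM). Naphthaldehyde followed 10 min at 30°C. IC50 regressed from ≥6 points in the linear region; three runs, each in triplicate.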

rat mEH [2] = target: T1, rat mEH; experiment: Inhibition potency assay with [3H]-cSO radiochemical substrate, rat mEH; type: biochemical
Procedure, shortened: (§2)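 Radiochemical format with [3H]-cis-stilbene oxide at 50 μM final. Partially purified recombinant enzyme: rat 1.0, human 3.2 μg/mL. Reaction in 100 mM Tris/HCl pH 9.0 with 0.1 mg/mL BSA, 5 min at 30°C, quenched with isooctane to extract remaining epoxide. Radioactive diol in the aqueous phase counted by liquid scintillation; run in triplicate.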

human mEH [3] = target: T2, human mEH (Homo sapiens, UniProt P07099); experiment: Inhibition potency assay with [3H]-cSO radiochemical substrate, human mEH; type: biochemical
T2 sequence (P07099 1-455): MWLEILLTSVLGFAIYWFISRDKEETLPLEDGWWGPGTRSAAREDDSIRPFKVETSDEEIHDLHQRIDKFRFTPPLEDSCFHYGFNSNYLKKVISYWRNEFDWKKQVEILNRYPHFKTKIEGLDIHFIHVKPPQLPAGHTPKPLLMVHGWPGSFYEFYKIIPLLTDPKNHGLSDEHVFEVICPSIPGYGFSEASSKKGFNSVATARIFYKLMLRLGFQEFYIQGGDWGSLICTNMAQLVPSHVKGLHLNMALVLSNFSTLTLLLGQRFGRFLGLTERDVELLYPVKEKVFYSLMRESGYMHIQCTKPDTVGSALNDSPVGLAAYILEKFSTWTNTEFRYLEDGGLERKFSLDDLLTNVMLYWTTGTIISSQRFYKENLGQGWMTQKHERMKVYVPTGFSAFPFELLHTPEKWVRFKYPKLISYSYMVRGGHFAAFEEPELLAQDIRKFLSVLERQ
Procedure, shortened: as §2

human mEH [4] = target: T2, human mEH; experiment: Inhibition potency assay with fluorescent substrate 11, human mEH; type: biochemical
Procedure, shortened: as §1

rat mEH [5] = target: T1, rat mEH; experiment: High throughput screening end-point assay with 11, rat mEH; type: biochemical; conditions: average, n = 4 for each enzyme, 30 min end-point
Procedure, shortened: (§3)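 End-point screen of a pesticide library at 10 μM final. Recombinant partially purified enzyme (human 1.6, rat 0.5 μg/mL final) in 100 mM Tris/HCl pH 8.5 with 0.1 mg/mL BSA, preincubated with compounds 5 min at 30°C. Substrate added to 25 μM, then 30 min at room temperature in the dark before fluorescence reading (ex 330/em 465 nm). Buffer-only background and full-activity control wells; duplicate averages.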

rat mEH [6] = target: T1, rat mEH; experiment: Kinetic constants determination, rat mEH; type: biochemical; conditions: greater
human mEH [7] = target: T2, human mEH; experiment: Assay conditions optimization with substrate 11, human mEH; type: biochemical
Procedure, shortened: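 Recombinant human mEH from baculovirus, partially purified. Enzyme titrated at 0–10 μg/mL final against 25 μM fluorogenic glycidyl carbonate substrate, in 0.1 M Tris/HCl pH 9.0 with 0.1 mg/mL BSA at 37°C, followed over 30 min. Then 1.6 μg/mL enzyme with substrate compared across six buffers (three pH values) at 30 and 37°C over 10 min, against enzyme-free background. 6-Methoxy-2-naphthaldehyde read at ex 330/em 465 nm.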

human mEH [8] = target: T2, human mEH; experiment: Specific activity of human mEH for absorbent/fluorescent substrates; type: biochemical; conditions: [S] 50 μM, pH 9.0, 37°C, fluorescent substrates
Procedure, shortened: (§4)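 Partially purified recombinant enzyme (0.5–80 μg/mL final) in 100 mM Tris/HCl pH 9.0 with 0.1 mg/mL BSA, preincubated 5 min at 37°C. Substrate added at 50 μM final from 5 mM DMSO stock; buffer-only wells gave background. Read kinetically for 5 min: 4-nitrophenol at 450 nm, or fluorescence (coumarin ex 355/em 450; naphthaldehyde ex 330/em 465). Signals converted via standard curves (0.005–0.5 μM); 8 replicates.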

rat mEH [9] = target: T1, rat mEH; experiment: Specific activity of rat mEH for absorbent/fluorescent substrates; type: biochemical; conditions: [S] 50 μM, pH 9.0, 37°C, fluorescent substrates
Procedure, shortened: as §4

Substrate solubility = type: physicochemical; conditions: assay buffer, pH 9
Background = type: physicochemical
Procedure, shortened: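 Enzyme-free control wells held Tris/HCl (100 mM, pH 9.0, 0.1 mg/mL BSA), preincubated 5 min at 37°C. Substrate was added from a 5 mM DMSO stock working solution to 50 μM final, and product was read kinetically for 5 min. Read-out was 4-nitrophenol absorbance at […] fluorescence (ex 355/em 450 or ex 330/em 465 nm). Signals were converted to molar amounts via 0.005–0.5 μM standard curves; 8 replicates.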

human mEH [10] = target: T2, human mEH; experiment: High throughput screening end-point assay with 11, human mEH; type: biochemical; conditions: average, n = 4 for each enzyme, 30 min end-point
Procedure, shortened: as §3

human mEH [11] = target: T2, human mEH; experiment: Kinetic constants determination, human mEH; type: biochemical; conditions: lower than for cSO
[12] = IC50, Rat mEH, 11 as substrate, [11] 25 μM, enzyme 0.5 μg/mL, pH 8.5, 30°C
[13] = HmEH 1.6 μg/mL, 25 μM 11, Tris/HCl pH 9.0, 37°C

IC50 (rat mEH [1]; [12]): 4200 ± 700 nM
IC50 (rat mEH [1]; IC50, rat mEH, 11 as substrate near its KM, [11] = 2.5 μM): 500 nM
IC50 (rat mEH [2]): 400 ± 100 nM
IC50 (human mEH [3]): 500 ± 100 nM
Structure (SMILES): CCCCCCCCCSC(C)C(N)=O (centres unmarked) [A, 2-nonylsulfanyl-propionamide]

Structure (SMILES): CCCCCCCC/C=C/CCCCCCCC(N)=O [B, elaidamide]
IC50 (rat mEH [1]; read-out: IC50, Rat mEH, 11 as substrate, [11] 25 μM, enzyme 0.5 μg/mL, pH 8.5, 30°C): 63000 ± 5000 nM
IC50 (rat mEH [2]; read-out: IC50, Rat mEH, cSO as substrate, [cSO] 50 μM, enzyme 1.0 μg/mL): 500 ± 100 nM
IC50 (human mEH [4]; read-out: IC50, Human mEH, 11 as substrate, [11] 25 μM, enzyme 1.6 μg/mL, pH 8.5, 30°C): 140000 ± 13000 nM
IC50 (human mEH [3]; read-out: IC50, Human mEH, cSO as substrate, [cSO] 50 μM, enzyme 3.2 μg/mL): 1000 ± 100 nM

IC50 (rat mEH [1]; [12]): 123000 ± 13000 nM
IC50 (rat mEH [2]): 1100 ± 100 nM
IC50 (human mEH [4]): > 200000 nM
IC50 (human mEH [3]): 2600 ± 300 nM
Structure (SMILES): CCCCCCC(O)CCCCCCCCCCC(N)=O (centres unmarked) [C, 12-hydroxy-octadecanamide]

Structure (SMILES): COc1ccc2cc(C(C#N)OC(=O)OCC3CO3)ccc2c1 (centres unmarked) [compound 11, Cyano(6-methoxynaphthalen-2-yl)methyl (oxiran-2-ylmethyl) Carbonate]
S/N of HTS assay (rat mEH [5]): > 30
Z' of HTS assay (rat mEH [5]): 0.69 ± 0.03
VM/KM relative to cSO and 9, rat mEH (rat mEH [6]): 10 fold
signal to background ratio (S/B) (human mEH [7]; [13]): ≈ 3
signal to noise ratio (S/N) (human mEH [7]; [13]): ≈ 40
decrease of catalytic activity of human mEH on reducing temperature (human mEH [7]; incubation temperature from 37 to 30 °C, all buffers tested, 25 μM 11): ≈ 30%
Human mEH S/B (human mEH [8]): 4
Human mEH Spec. act. (human mEH [8]): 25 ± 2 nmol/min/mg
Human mEH Z' (human mEH [8]): 0.66
Rat mEH S/B (rat mEH [9]): 5
Rat mEH S/N (rat mEH [9]): 48
Rat mEH Spec. act. (rat mEH [9]): 68 ± 4 nmol/min/mg
Rat mEH Z' (rat mEH [9]): 0.73
solubility (Substrate solubility): ~50 µM (≈ 15.7 µg/mL)
reduction of background hydrolysis on reducing pH (Background; Tris/HCl, pH reduced from 9.0 to 8.5, 25 μM 11): ≈ 30%
background hydrolysis (Background; [S] 50 μM, Tris/HCl 100 mM pH 9.0, 0.1 mg/mL BSA, 37°C, fluorescent substrates): 0.018 ± 0.003 nmol/min
reduction of background hydrolysis on reducing temperature (Background; incubation temperature from 37 to 30 °C, 25 μM 11): at least 50%
S/N of HTS assay (human mEH [10]): > 30
Z' of HTS assay (human mEH [10]): 0.69 ± 0.03
KM relative to cSO, human mEH (human mEH [11]): ~40 fold
